Measurements published in ChEMBL document CHEMBL1799919, “Design, synthesis, biological evaluation, and structure-activity relationships of substituted phenyl 4-(2-oxoimidazolidin-1-yl)benzenesulfonates as new tubulin inhibitors mimicking combretastatin A-4” (J Med Chem, 2011).
The source made the active and inactive calls. No cut-off for these calls is given here.

Columns and labels:
M21 [1] = experiment: Cell cycle arrest in human M21 cells assessed as accumulation at S phase at 5 times IC50 after 24 hrs using propidium iodide staining by flow cytometric analysis (reference value: 30%); assay type: functional
CEM-VLB = experiment: Resistant ratio of IC50 for multidrug-resistant human CEM-VLB cells to IC50 for human CEM cells; assay type: functional
Method in brief: (§1)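 Ratio of the IC50 in the resistant line (CEM-VLB, CHO-TAX 5-6 or CHO-VV 3-2) to the IC50 in its parental line (CEM or CHO).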

M21 [2] = experiment: Antiproliferative activity against human M21 cells after 48 hrs by sulforhodamine B assay; assay type: functional, cell-based; details: M21, 48 h
CCRF-CEM = experiment: Antiproliferative activity against human CEM cells after 48 hrs by sulforhodamine B assay; assay type: functional, cell-based
M21 [3] = experiment: Cell cycle arrest in human M21 cells assessed as accumulation at G0/G1 phase at 5 times IC50 after 24 hrs using propidium iodide staining by flow cytometric analysis (reference value: 61%); assay type: functional
CHO-TAX 5-6 [4] = experiment: Resistant ratio of IC50 for paclitaxel-resistant CHO-TAX 5-6 cells to IC50 for CHO cells; assay type: functional, Cricetulus griseus; method in brief: as §1
CHO-VV 3-2 = experiment: Antiproliferative activity against colchicine- and vinblastine-resistant CHO-VV 3-2 cells after 48 hrs by sulforhodamine B assay; details: Cricetulus griseus, CHO-VV 3-2, 48 h
HT-1080 [5] = experiment: Antivasculogenic activity against human HT1080 cells xenografted in chicken chorioallantoic membrane assessed as inhibition of tumor growth at 1 ug per egg, iv measured on day 14 by CAM assay; assay type: functional; set-up: scale not given: the % may be the effect or the level left
MCF7 = experiment: Antiproliferative activity against human MCF7 cells after 48 hrs by sulforhodamine B assay; assay type: functional, cell-based; details: MCF7, 48 h
M21 [6] = experiment: Cell cycle arrest in human M21 cells assessed as accumulation at G2/M phase at 5 times IC50 after 24 hrs using propidium iodide staining by flow cytometric analysis (reference value: 9%); assay type: functional
[7] = Antiproliferative activity against multidrug-resistant human CEM/VLB cells after 48 hrs by sulforhodamine B assay; assay type: functional
[8] = Toxicity against fertilized chicken embryo assessed as mortality at 1 ug per egg, iv by CAM assay; assay type: organism-based, Gallus gallus; details: in vivo, read-out: Activity
Method in brief: (§2)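 Fertilized chicken eggs incubated 10 days with automatic turning, then static. HT-1080 cells (3.5 × 10^5 cells/egg) grafted onto exposed CAM. On day 11, drug in DMSO diluted into cremophor/ethanol/PBS (6.25/6.25/87.5 v/v) excipient, DMSO below 0.5%, 100 μL injected iv into 10-12 eggs. Eggs incubated to day 17, dead embryos counted. Untreated eggs used for normalization. Two independent experiments, at least 10 eggs each.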

L1210 = experiment: Antiproliferative activity against mouse L1210 cells after 48 hrs by sulforhodamine B assay; assay type: functional, cell-based; details: L1210, 48 h
K562 = experiment: Antiproliferative activity against human K562 cells after 48 hrs by sulforhodamine B assay; assay type: functional, cell-based; details: K562, 48 h
MDA-MB-231 [9] = experiment: Displacement of N,N'-ethylenebis(iodoacetamide) from colchicine-binding site of beta-tubulin in human MDA-MB-231 cells at 1000 times IC50 preincubated for after 2 hrs before N,N'-ethylenebis(iodoacetamide) addition measured after 1.5 hrs by chemiluminescence assay; assay type: cell-based
Method in brief: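 EBI (100 μM final) added for 1.5 h at 37 °C; controls received 0.5% DMSO. Lysates (20 μg protein) run on 10% SDS-PAGE and blotted with anti-β-tubulin (TUB 2.1). β-tubulin–EBI adduct band detected by ECL.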

SK-OV-3 = experiment: Antiproliferative activity against human SKOV3 cells after 48 hrs by sulforhodamine B assay; assay type: functional, cell-based; details: SK-OV-3, 48 h
CHO = experiment: Antiproliferative activity against CHO cells after 48 hrs by sulforhodamine B assay; assay type: functional, cell-based; details: Cricetulus griseus
HT-1080 [10] = experiment: Antiproliferative activity against human HT1080 cells after 48 hrs by sulforhodamine B assay; assay type: functional, cell-based; details: HT-1080, 48 h
DU-145 = experiment: Antiproliferative activity against human DU145 cells after 48 hrs by sulforhodamine B assay; assay type: functional, cell-based; details: DU-145, 48 h
HT-29 = experiment: Antiproliferative activity against human HT-29 cells after 48 hrs by sulforhodamine B assay; assay type: functional, cell-based; details: HT-29, 48 h
MDA-MB-231 [11] = experiment: Antiproliferative activity against human MDA-MB-231 cells after 48 hrs by sulforhodamine B assay; assay type: functional, cell-based; details: MDA-MB-231, 48 h
[12] = Antiproliferative activity against mouse P388D1 cells after 48 hrs by sulforhodamine B assay; assay type: functional, cell-based; details: P388D1, 48 h
M21 [13] = experiment: Disruption of cytoskeleton microtubule structure of human M21 cells at 5 times IC50 after 16 hrs by indirect immunofluorescence assay; assay type: functional, cell-based
Method in brief: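 Fixed in 3.7% formaldehyde, permeabilized with saponin, and stained with anti-β-tubulin (TUB 2.1), Alexa-488 secondary and DAPI. Microtubule structure scored by fluorescence microscopy.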

CHO-TAX 5-6 [14] = experiment: Antiproliferative activity against paclitaxel-resistant CHO-TAX 5-6 cells after 48 hrs by sulforhodamine B assay; assay type: functional, cell-based; details: Cricetulus griseus, CHO-TAX 5-6, 48 h
[15] = Antiproliferative activity against mouse B16F0 cells after 48 hrs by sulforhodamine B assay; assay type: functional, cell-based; details: B16F0, 48 h
[16] = Toxicity against fertilized chicken embryo assessed as mortality at 3 ug per egg, iv by CAM assay; assay type: organism-based, Gallus gallus; details: in vivo, read-out: Activity; method in brief: as §2
HT-1080 [17] = experiment: Antivasculogenic activity against human HT1080 cells xenografted in chicken chorioallantoic membrane assessed as inhibition of tumor growth at 3 ug per egg, iv measured on day 14 by CAM assay; assay type: functional

SMILES | Activity (M21 [1]) | Ratio IC50 (CEM-VLB) | IC50 (M21 [2]) | IC50 (CCRF-CEM) | Activity (M21 [3]) | Ratio IC50 (CHO-TAX 5-6 [4]) | IC50 (CHO-VV 3-2) | IC50 (MCF7) | Activity (M21 [6]) | IC50 [7] | IC50 (L1210) | IC50 (K562) | inhibition (MDA-MB-231 [9]) | IC50 (SK-OV-3) | IC50 (CHO) | IC50 (HT-1080 [10]) | IC50 (DU-145) | IC50 (HT-29) | IC50 (MDA-MB-231 [11]) | IC50 [12] | other results
COc1cc(OS(=O)(=O)c2ccc(N3CCNC3=O)cc2)cc(OC)c1OC | 1% | 1.3 | 4 nM | 7.1 nM | 1% | 0.41 | 8.2 nM | 5 nM | 98% | 9.5 nM | 5.4 nM | 2.5 nM | Active | 6.1 nM | 7.4 nM | 5.9 nM | 8.5 nM | 4 nM | 9.4 nM | 2.7 nM | Activity (HT-1080 [5]): 39%; mortality [8]: 8%; Activity (M21 [13]): Active; IC50 (CHO-TAX 5-6 [14]): 3 nM; IC50 [15]: 9.2 nM
O=C1NCCN1c1ccc(S(=O)(=O)Oc2c(F)cccc2F)cc1 | 33% | 1.3 | 15 nM | 68 nM | 5% | 0.52 | 74 nM | 32 nM | 62% | 87 nM | 67 nM | 65 nM | Active | 72 nM | 73 nM | 65 nM | 170 nM | 29 nM | 100 nM | 76 nM | mortality [16]: 13%; Activity (HT-1080 [17]): Active; Activity (M21 [13]): Active; IC50 (CHO-TAX 5-6 [14]): 38 nM; IC50 [15]: 91 nM
